This is a sample that favours compounds with a hit; in the whole collection about 3.7% have one here.
HCV core dimer – inhibitors of HCV core protein dimerization, primary screen, biochemical, TR-FRET, high-throughput. TR-FRET GST/Flag-core106 dimerization, 1536-well. inhibition, % at 5 µM. actives 0.33% (n = 300,000);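 active means inhibition above the mean of all tested compounds plus 3 SD, set per screening campaign, cut at about 45% in these data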
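assay system = GST-tagged and Flag-tagged HCV core protein residues 1-106 | controls = unlabelled core106 and no-GST-core106 wells | incubation = compound-protein-antibody incubation 4 h at 22.5 °C | probe or stimulus = Eu donor and XL665 acceptor anti-tag antibodies | read-out = % inhibition based on acceptor/donor emission ratio | signal = TR-FRET 671 and 617 nm emission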
rCAG binder – binders of r(CAG) RNA repeats, primary screen, biochemical, fluorescence; r(CAG) RNA repeat, TO-PRO-1 dye displacement fluorescence; inhibition, % at 3 µM; actives 1.3% (n = 370,000); AID 651821, 2012;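 active means inhibition above the plate cutoff, the mean of all test compounds on that plate plus 3 SD, cut at about 35% in these data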;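 further: higher means more dye released from RNA so lower well fluorescence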
TAAR1 antagonist – human TAAR1 antagonists, primary screen, Fluo-8 calcium fluorescence, CHO RD-HGA16 cells | Trace amine-associated receptor 1 (Homo sapiens), Q96RJ0 | antagonist | inhibition, % at 3 µM | actives 1.5% (n = 360,000);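 active means inhibition above a per-plate cutoff, the mean inhibition of test compounds on that plate plus 3 SD, cut at about 49% in these data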
Target sequence (Q96RJ0 whole entry, looked up): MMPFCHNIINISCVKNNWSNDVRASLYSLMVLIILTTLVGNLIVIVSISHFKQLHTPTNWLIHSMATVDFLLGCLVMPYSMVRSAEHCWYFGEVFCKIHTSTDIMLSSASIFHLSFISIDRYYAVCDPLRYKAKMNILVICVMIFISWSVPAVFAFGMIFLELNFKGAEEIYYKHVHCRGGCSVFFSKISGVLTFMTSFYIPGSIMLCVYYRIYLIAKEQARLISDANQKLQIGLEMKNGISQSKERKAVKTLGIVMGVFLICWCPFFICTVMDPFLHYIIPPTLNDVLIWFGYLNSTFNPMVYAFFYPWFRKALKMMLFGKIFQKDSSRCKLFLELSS
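System: RD-HGA16 CHO cells with stable hTAAR1 and Gα16 | Probe or stimulus: EC80 β-phenethylamine stimulus | Dosing: 3 µM, single point | Times: Dye loading 75 min at 37 °C, then 30 min room temperature | Measured by: Fluo-8 calcium-sensitive fluorescence | Read-out basis: % inhibition of agonist calcium response | Replicates: n of 1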
TAAR1 agonist – human TAAR1 agonists, primary screen, Fluo-8 calcium fluorescence, CHO RD-HGA16 cells; Trace amine-associated receptor 1 (Homo sapiens), Q96RJ0; vehicle wells 0%, saturating PEA agonist 100%; activation, % at 3 µM; actives 0.99% (n = 360,000);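 active means activation above the mean activation of all test compounds in the run plus 3 SD, cut at about 38% in these data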
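Test system: RD-HGA16 (CHO) cells co-expressing Gα16 and hTAAR1 / Benchmarks: DMSO vehicle as 0%, PEA at EC100 as 100% / Repeats: no replicates (n 1) / Measure: % activation from peak over basal fluorescence ratio, DMSO-to-PEA scaled / Timing: 17-24 h plating, Fluo-8 75 min 37 °C, 30 min RT / Technique: kinetic Fluo-8 calcium fluorescence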
NS3 helicase inh – inhibitors of HCV NS3 helicase, primary screen, biochemical, Cy5 molecular beacon fluorescence | Hepatitis C virus NS3 helicase | NS3 helicase DNA unwinding | inhibition, % at 10.9 µM | actives 0.56% (n = 290,000);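 active means inhibition above the mean of all tested compounds plus 3 SD, set per campaign, cut at about 35% in these data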
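System: Hepatitis C virus NS3 helicase domain fragment enzyme | Reagent: Annealed dual-labelled DNA beacon duplex, ATP-started | Compound dosing: 10.9 µM single point, 0.8% DMSO | Incubation: 1 h reaction at 25 °C, ATP-initiated | Technique: Cy5 fluorescence | Evaluation: Percent inhibition from t60/t0 fluorescence ratio | Benchmarks: Low DMSO, high thioflavine S at 110 µM | Replication: Singlicate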
TAAR1 nonsel count – nonselective antagonists in TAAR1 counter-screen cells, counter-screen for hTAAR1 antagonist project, cell-based, fluorescence, calcium | shares compounds with TAAR1 antagonist | AID 651780, 2012 | counterscreen cell line, antagonist mode | actives 77% (n = 2,400) | inhibition, % at 3 µM; in the data active means inhibition above about 22%;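 further: CHO-Ga16 host cells stimulated with ATP at an EC80 level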
TAAR1 ant conf – human TAAR1 antagonists, retest of hits, confirmation, cell-based, fluorescence | AID 651785, 2012 | actives 40% (n = 2,400) | inhibition, % at 3 µM | shares compounds with TAAR1 antagonist | TAAR1-expressing cells, fluorescence antagonist read-out; in the data active means inhibition above about 49%;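 further: CHO-Ga16 host cells challenged with agonist PEA near its EC80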
Ga16 nonsel ag – calcium activation in Ga16-expressing cells, counter-screen for TAAR1 antagonist project, cell-based, fluorescence; shares compounds with TAAR1 antagonist; activation, % at 3 µM; agonist counterscreen; AID 651953, 2012; actives 18% (n = 2,400); in the data active means activation above about 12%
TAAR1 ag count – TAAR1 activation by candidate antagonists – cell-based, fluorescence, counter-screen for TAAR1 antagonist project | actives 2% (n = 2,400) | hTAAR1 cell line, agonist mode | activation, % at 3 µM | shares compounds with TAAR1 antagonist | AID 651955, 2012; in the data active means activation above about 37%;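 further: CHO cells stably expressing TAAR1 with calcium dye readout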
Large screens that a line does not name were inactive (follow-up assays come after a bar, where shown).

Cc1cccc(OCC(=O)NNC(=O)C2CCN(c3ncnc4sc(C)c(C)c34)CC2)c1	TAAR1 antagonist 75 (no result: NS3 helicase inh) | TAAR1 nonsel count 36 | TAAR1 ant conf 52 | Ga16 nonsel ag inactive | TAAR1 ag count inactive
COc1ccc(-c2csc(NC(=O)CN3C(=O)C4CCCCC4C3=O)n2)cc1OC (configuration not stated)	TAAR1 antagonist 52 | TAAR1 nonsel count 24 | TAAR1 ant conf inactive | Ga16 nonsel ag 13 | TAAR1 ag count inactive
CC(=O)c1ccc(N2C(=O)C3C(C2=O)C(C(=O)c2ccc(Cl)cc2)N2CCCC32)cc1 (configuration not stated)	none (no result: HCV core dimer)
CN(C(=O)COC(=O)/C=C/c1ccc(S(=O)(=O)N2CCc3ccccc32)cc1)C1CCS(=O)(=O)C1 (configuration not stated)	TAAR1 antagonist 101 | TAAR1 nonsel count inactive | TAAR1 ant conf inactive | Ga16 nonsel ag inactive | TAAR1 ag count inactive
Cc1ccccc1N(CC(=O)Nc1ccccc1C(=O)NCc1ccco1)S(=O)(=O)c1ccccc1	TAAR1 antagonist 69 | TAAR1 nonsel count 31 | TAAR1 ant conf inactive | Ga16 nonsel ag inactive | TAAR1 ag count inactive
COc1ccc(-c2c(C)nc3c(-c4ccccn4)cnn3c2N)cc1	TAAR1 antagonist 67 (no result: HCV core dimer) | TAAR1 nonsel count 24 | TAAR1 ant conf 62 | Ga16 nonsel ag inactive | TAAR1 ag count inactive
CCN(CC)c1ccc(C(=O)NNC(=O)C2CCN(c3ncnc4sc(C)c(C)c34)CC2)cc1	TAAR1 antagonist 56 (no result: HCV core dimer, NS3 helicase inh) | TAAR1 nonsel count 26 | TAAR1 ant conf inactive | Ga16 nonsel ag inactive | TAAR1 ag count inactive
CCc1ccc(/C=N/NC(=O)c2ccccn2)cc1	none
CCOC(=O)[C@@]12CCC3=C1N(CCC3)C(=O)[C@H](CC(=O)NCc1cccc(C(F)(F)F)c1)C2	none (no result: HCV core dimer, TAAR1 antagonist, TAAR1 agonist, NS3 helicase inh)
COc1ccccc1N1CCN(C(=O)CCc2nnc3ccc(N4CCC(C)CC4)nn23)CC1	TAAR1 antagonist 53 | TAAR1 nonsel count 22 | TAAR1 ant conf inactive | Ga16 nonsel ag inactive | TAAR1 ag count inactive
O=C(N/N=C/c1cc([N+](=O)[O-])ccc1O)C1CC1	none
O=C(Nc1cccc(S(=O)(=O)N2CCOCC2)c1)c1ccc2ccccc2n1	none
O=C(Nc1ccccc1C(=O)Nc1ccccc1C(=O)NCc1ccco1)c1ccco1	TAAR1 antagonist 69 | TAAR1 nonsel count 25 | TAAR1 ant conf 49 | Ga16 nonsel ag inactive | TAAR1 ag count inactive
CCCN(CC(=O)Nc1ccccc1C)C(=O)C1CCN(c2ncnc3sc(C)c(C)c23)CC1	TAAR1 antagonist 60 (no result: NS3 helicase inh) | TAAR1 nonsel count 31 | TAAR1 ant conf 51 | Ga16 nonsel ag inactive | TAAR1 ag count inactive
O=C(Cn1cnc2cc([N+](=O)[O-])ccc2c1=O)NCc1ccc(Cl)cc1	none
O=c1c(/C=N\NS(=O)(=O)c2ccccc2)coc2ccc(Cl)cc12	TAAR1 antagonist 59 | TAAR1 nonsel count 26 | TAAR1 ant conf 49 | Ga16 nonsel ag inactive | TAAR1 ag count inactive
COC(=O)[C@]12C=CCN1[C@H](c1ccc(Cl)cc1)c1c(c3ccccc3n1S(=O)(=O)c1ccc(C)cc1)C2	none (no result: HCV core dimer, TAAR1 antagonist, TAAR1 agonist, NS3 helicase inh)
CCCCN1C(=O)N2CCc3ccccc3C2CS1(=O)=O (configuration not stated)	none (no result: HCV core dimer, TAAR1 antagonist, TAAR1 agonist, NS3 helicase inh)
